For 167 variants, nonsense suppression results are on record in the RNAGym collection of RNA variant scans (doi:10.1101/gad.245936.114).

Variants at the floor of the assay were thinned out.

B1: tRNA (parent)
chain: CUCUCGGUAGCCAAGUUGGUUUAAGGCGCAAGACUUUAAUUUAUCACUACGAAAUCUUGAGAUCGGGCGUUCGACUCGCCCCCGGGAGAUUUUUUCCUCGAGCAA

This series covers variants of B1. The series is described as follows: nonsense suppression (GFP-seq) (ratio to wild type); higher = more function; SUP4oc tRNA, yeast GFP reporter sort-seq. In outline:
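Yeast carrying genome-integrated SUP4oc tRNA variants from a library with ~3% random mutations were grown in raffinose/galactose medium with 80 mg/L adenine. Each strain also carried a galactose-driven GFP ochre reporter and RFP. Cells were sorted into GFP/RFP bins, and each bin was Illumina-sequenced (phred ≥30). Nonsense suppression (GFPSEQ) is the bin median GFP/RFP, weighted by each variant's estimated cell share per bin, relative to wild-type SUP4oc; variants needed ≥100 reads and ≥30 cells.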
For A30G A74U, the nonsense suppression was found to be 0.028.
For the variant C34U U63C G85C, the nonsense suppression was not above 0.026.
Consider G32A A62G U71G G78A G85A, for which the nonsense suppression was not above 0.026.
In the case of C29U G65A C81U it was 1.14; in that of A30U G69U C80U, not above 0.026.
In the case of A30U U35G G65U, the nonsense suppression was not above 0.026.
In the case of A31G U57A it was 0.136; in that of A33G U57A, not above 0.026; in that of A31U U76A, 0.0413.
With C29U A54U, the nonsense suppression stood at 0.869.
In the case of A30U it was 0.575.
In the case of A30G it was 1.11; in that of A31G C34U, not above 0.026.
Then G32C C34G U35C, with not above 0.026.
A30U A62G C81G: the nonsense suppression is not above 0.026.
With G28U A33U, the nonsense suppression was not above 0.026.
With A30G C77U, the nonsense suppression was not above 0.026.
As for C34G G69C, the nonsense suppression was not above 0.026.
As to G32U G66A, the nonsense suppression was not above 0.026.
In the case of A31U C81A C82G, the nonsense suppression is not above 0.026.
Then A31G C75U, with 1.05.
In the case of A31G C75A, the nonsense suppression came to 1.06.
For C29U C68U, the nonsense suppression was 0.272.
Then C29U G86C, with 0.0331; and A31U C64U C72U, with not above 0.026; and A33G C80U, with 0.0422.
A33U U71A: the nonsense suppression is not above 0.026.
For the variant C29U U76C, the nonsense suppression was determined as 0.772.
For the variant C29U U76A, the nonsense suppression is 0.224.
Regarding A31G U57C G78A G86A, the nonsense suppression was not above 0.026.
Then G32A C79A G88A, with not above 0.026; and A30G U63C, with 0.205.
Then C29U G73A, with 0.238; and U35A U70C G73U C81U, with not above 0.026.
For C29U G61A, the nonsense suppression was found to be 0.83.
For C29U G61C, the nonsense suppression was determined as 0.0261.
In the case of C29U G61U it was 0.754.
Then A31U U57A, with 0.963; and C29U U71C, with 0.0323; and A31C U76G, with not above 0.026.
Turning to A33G A74C C80A, the nonsense suppression was not above 0.026.
In the case of A31C G66C G85U, the nonsense suppression is not above 0.026.
As to A31C U57A, the nonsense suppression was 0.219.
For the variant A31U U55G G67C, the nonsense suppression is not above 0.026.
As to G32U U76C, the nonsense suppression was not above 0.026.
Then G32U U55G A62C, with not above 0.026; and A30U U58A G78U, with 0.776.
For C34U A74C C79A, the nonsense suppression is not above 0.026.
For the variant A30C U55A, the nonsense suppression is not above 0.026.
Take G32A U76G: the nonsense suppression is not above 0.026.
In the case of A30U U76G, the nonsense suppression was determined as 0.0538.
For C29A G65C U71G, the nonsense suppression was not above 0.026.
Then A31C A60U, with 0.222.
On to C29A C75U, for which the nonsense suppression was determined as 0.0265.
A31G: the nonsense suppression is 1.08.
In the case of A31U it was 0.177; in that of C29G A87G, not above 0.026.
Turning to A30G G59A G73C, the nonsense suppression was not above 0.026.
Consider A33U C75A, for which the nonsense suppression stood at 0.192.
Then A31G A74U, with 0.029; and G32C A62U G65C C80A G88A, with not above 0.026; and C34U C81A G88C, with not above 0.026.
Take U35C C77A G85C: the nonsense suppression is not above 0.026.
As to A30U A54C, the nonsense suppression came to 0.0467.
Then A31U G61U, with 0.0345; and A31G A60C, with 0.177.
On to C34G C81A, for which the nonsense suppression was not above 0.026.
In the case of C29A U55G, the nonsense suppression was not above 0.026.
As to A30U U55C A87C A89U, the nonsense suppression worked out at 0.0456.
For the variant C34U A60G, the nonsense suppression is 0.0428.
Turning to A31G U63C, the nonsense suppression was 0.333.
Regarding A31G U63A, the nonsense suppression was determined as 0.684.
A31G U63G: the nonsense suppression turned out to be 0.0741.
C29A A60G: the nonsense suppression was found to be 0.0331.
In the case of A33G C79U it was 0.0403.
Then A31U C75A, with 0.758; and A33G G88C, with not above 0.026; and C34G C72A, with not above 0.026.
With A33U C34U, the nonsense suppression is not above 0.026.
In the case of C34G C64U, the nonsense suppression was not above 0.026.
For A30C U58G, the nonsense suppression came to 1.02.
In the case of G28U A33C U63A U71G, the nonsense suppression was not above 0.026.
With A33G G61C, the nonsense suppression is 0.034.
With A33G G61A, the nonsense suppression amounted to 0.0709.
Consider A33G G61U, for which the nonsense suppression turned out to be 0.119.
For the variant A33U U55G, the nonsense suppression was 0.167.
Then C34G U71G, with not above 0.026; and A33C U71G G86A, with not above 0.026.
On to A31G G84A, for which the nonsense suppression was not above 0.026.
Turning to A30U G61A, the nonsense suppression amounted to 0.0365.
As to A33G A87U G88U, the nonsense suppression was not above 0.026.
On to C29A A30C, for which the nonsense suppression was not above 0.026.
With A33G, the nonsense suppression worked out at 0.346.
In the case of A33U, the nonsense suppression was 0.0699.
For C34A A54U U71A C75A, the nonsense suppression was not above 0.026.
Regarding A30G A60G, the nonsense suppression came out at 0.108.
As for A31U G85A, the nonsense suppression was 0.164.
For A31C G84U, the nonsense suppression was not above 0.026.
In the case of C34A G65C G85C, the nonsense suppression is not above 0.026.
Regarding A30U C64U, the nonsense suppression is not above 0.026.
As to A33C U55C C64G U76C, the nonsense suppression is not above 0.026.
Turning to A30U G85U, the nonsense suppression came to 0.0315.
On to A30U G85A, for which the nonsense suppression turned out to be 0.52.
On to A31U A60C G66C U70A G85A, for which the nonsense suppression is not above 0.026.
Then C34G G86U, with not above 0.026; and C34U G65A U70A, with not above 0.026; and A30U G84U, with 0.423.
For the variant A31C G32U, the nonsense suppression is not above 0.026.
Then A31U A60C C75A, with 0.184; and C29U G67C, with not above 0.026.
Take C29G G32A G67U C75A: the nonsense suppression is not above 0.026.
Take A30G G59C A60C: the nonsense suppression was not above 0.026.
With A30G U71C, the nonsense suppression is 0.035.
On to A30G U71A, for which the nonsense suppression was found to be 0.05.
Consider C34G G61A, for which the nonsense suppression was determined as 0.0334.
In the case of C34G G61C, the nonsense suppression is not above 0.026.
In the case of A30G U76A it was 0.043.
In the case of A30C A31U it was not above 0.026; in that of A33C U55C C56U G66U C79G, not above 0.026; in that of C34U G61C, 0.0481.
In the case of C34U G61A, the nonsense suppression was found to be 0.0297.
For the variant C34G U55C, the nonsense suppression turned out to be 0.276.
Take C29G A33G G67A U71G G86A: the nonsense suppression was 1.12.
For A33C C56A G78A, the nonsense suppression was not above 0.026.
In the case of C29U C64U it was 0.035; in that of U35A G73U G84C, not above 0.026.
With A30U A31G, the nonsense suppression is 0.25.
On to A30U A31U, for which the nonsense suppression was found to be 0.035.
Consider A31G U70C, for which the nonsense suppression came to 0.0279.
In the case of U35A U57G C81U G85C A87U, the nonsense suppression is not above 0.026.
Take A31U U55C: the nonsense suppression was 0.0547.
In the case of A31U U63A, the nonsense suppression is 0.0391.
As to A31U U63G, the nonsense suppression was 0.0763.
Turning to G32C U63C, the nonsense suppression was not above 0.026.
Then A33U U57C A62G, with not above 0.026.
As to A30U C82G, the nonsense suppression is not above 0.026.
In the case of C29U C72U it was 0.101.
In the case of G32U C79A it was not above 0.026.
As for A30U G69C C72U, the nonsense suppression is not above 0.026.
As to A30U A74U, the nonsense suppression turned out to be 0.0497.
For A30U A74C, the nonsense suppression worked out at 0.0264.
As for A33G C75U, the nonsense suppression is 0.275.
Take A33G C75A: the nonsense suppression was 0.235.
Take A33G C75G: the nonsense suppression is 0.216.
C29A G73A: the nonsense suppression was not above 0.026.
In the case of G28U G78U it was 0.0435.
In the case of G28U G78A it was 0.0292; in that of A33G U63C, 0.11.
For A33G U63A, the nonsense suppression amounted to 0.031.
In the case of C34A A87G it was not above 0.026.
Take A31U G59C: the nonsense suppression is not above 0.026.
As for A33U U55C U63A U70C, the nonsense suppression is not above 0.026.
With C34U G69A A89C, the nonsense suppression is not above 0.026.
With A31G G73A, the nonsense suppression stood at 0.366.
In the case of A31C G61A C75G it was not above 0.026.
A31G C34G U76G: the nonsense suppression is not above 0.026.
Then A30U C79U, with 0.144; and A30U C79G, with not above 0.026; and C29U A30G, with 1.1.
With C29U A30U, the nonsense suppression was determined as 0.124.
As for C29U A30C, the nonsense suppression came out at 0.196.
In the case of G28U A30C A33G A54G U76C C79A, the nonsense suppression is not above 0.026.
Take C29A A54U C56U G66C: the nonsense suppression was not above 0.026.
In the case of A31G C77A, the nonsense suppression is not above 0.026.
In the case of C29U U35C, the nonsense suppression turned out to be 0.0545.
For the variant G28U C34A A87U, the nonsense suppression was not above 0.026.
With G32U U71C G84A, the nonsense suppression was not above 0.026.
